High-throughput results deposited in PubChem BioAssay by several laboratories.
The full list was thinned out, with hits kept by preference.
XBP1 UPR activ – activators of adaptive XBP1 UPR arm, primary screen, cell-based, CHO-XBP1 luciferase reporter, luminescence, uHTS | AID 463104, 2010 | IRE1-XBP1 UPR activation; percent of tunicamycin response, DMSO as zero | activation, % at 20 µM | 330,000 tested, 0.33% active;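 active = versus positive control, 20 µM dose yields 30% or more activation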
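Material: CHO cell line with stable XBP1 luciferase reporter; buffer or medium: F12 medium containing 10% fetal bovine serum; compound: single point, 20 µM final compound, 1% DMSO; incubation: 6 h treatment, 37 °C; measured by: glow luminescence from Steady-Glo reagent; evaluation: activation, % of tunicamycin; control set: tunicamycin high, DMSO low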
VLA-4 inh – inhibition in human VLA-4 binding assay, primary screen, VLA-4 allosteric modulator project, MLPCN library, flow cytometry, VLA-4 expressing cells. 330,000 tested, 0.2% active. AID 2557, 2010. ligand binding flow cytometry. Integrin alpha-4 (Homo sapiens), P13612. inhibition, % (about 7 µM as worked out from the volumes in the protocol); in the data active = inhibition above about 50%
Target sequence (P13612 whole entry, looked up): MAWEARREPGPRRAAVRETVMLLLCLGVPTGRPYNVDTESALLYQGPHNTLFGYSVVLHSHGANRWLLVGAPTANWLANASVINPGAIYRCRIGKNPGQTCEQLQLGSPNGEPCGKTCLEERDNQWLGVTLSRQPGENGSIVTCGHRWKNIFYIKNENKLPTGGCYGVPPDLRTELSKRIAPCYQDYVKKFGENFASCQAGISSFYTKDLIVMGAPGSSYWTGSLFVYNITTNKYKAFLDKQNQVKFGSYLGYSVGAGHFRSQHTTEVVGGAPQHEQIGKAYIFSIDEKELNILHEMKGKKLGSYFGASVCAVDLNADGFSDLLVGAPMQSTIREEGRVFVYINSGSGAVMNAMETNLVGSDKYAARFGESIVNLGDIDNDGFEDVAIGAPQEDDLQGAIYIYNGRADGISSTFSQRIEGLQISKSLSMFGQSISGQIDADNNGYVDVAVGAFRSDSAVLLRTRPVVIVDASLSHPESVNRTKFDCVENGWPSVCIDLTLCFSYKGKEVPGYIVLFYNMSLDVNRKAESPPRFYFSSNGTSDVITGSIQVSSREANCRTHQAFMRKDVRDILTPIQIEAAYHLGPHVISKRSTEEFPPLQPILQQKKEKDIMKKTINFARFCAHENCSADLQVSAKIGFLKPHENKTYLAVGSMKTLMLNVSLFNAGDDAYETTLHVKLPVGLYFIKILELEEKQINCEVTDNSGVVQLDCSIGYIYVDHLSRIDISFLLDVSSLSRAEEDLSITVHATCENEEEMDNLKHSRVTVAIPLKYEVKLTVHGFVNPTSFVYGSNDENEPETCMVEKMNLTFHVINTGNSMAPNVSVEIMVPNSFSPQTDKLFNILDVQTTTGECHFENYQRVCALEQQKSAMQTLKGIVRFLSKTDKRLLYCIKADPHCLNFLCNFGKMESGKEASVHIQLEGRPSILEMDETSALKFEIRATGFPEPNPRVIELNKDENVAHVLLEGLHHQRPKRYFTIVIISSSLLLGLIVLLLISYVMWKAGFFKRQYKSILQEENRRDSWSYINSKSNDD
CHOP inhibitor – inhibitors of CHOP promoter induction, primary screen, cell-based, unfolded protein response, luciferase reporter. CHO-K1 CHOP-promoter luciferase, tunicamycin-induced, 15-18 h. AID 2732, 2010. inhibition, % at 10 µM. 220,000 tested, 3.8% active;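 active = compounds that reduced the stress-induced luciferase reporter signal by more than about 70% of percent inhibition, limit read from the data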
Beta2AR agonist – beta2AR agonists driving receptor internalization, primary screen, cell-based, FAP fluorogen, flow cytometry; AID 504454, 2011; response, % (concentration not given with the values); Beta-2 adrenergic receptor (Homo sapiens), P07550; Am2.2-beta2AR cells; 340,000 tested, 0.43% active;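 active = response above a set limit, near 3 SD of response in nonfluorescent compounds, cut at about 42% in these data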
UPR CHOP act – activators of apoptotic CHOP UPR arm, primary screen, cell-based, CHO-CHOP luciferase reporter, luminescence, uHTS; activation, % at 10 µM; AID 449763, 2010; UPR activation; percent of tunicamycin response over DMSO baseline; 330,000 tested, 0.34% active;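 active = at 10 µM dose, activation of 40% or more, normalized to positive control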
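System: CHO-CHOP luciferase reporter cell line; amount: 500 cells/well; buffer or medium: F12 medium containing 10% fetal bovine serum; incubation: 6 h compound exposure at 37 °C after overnight seeding; measured by: luciferase luminescence after 10 min with Steady-Glo reagent; evaluation: % reporter activation, DMSO baseline versus tunicamycin full activation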
Of the large screens only hits and unclear results are named; the others gave an inactive call.

N#Cc1cc2cc3c(cc2nc1SCC(=O)OC1CCCCC1)OCO3	CHOP inhibitor 79
CCC[C@H]1NC(=O)[C@H](C)N(C)C(=O)C(C)(C)C(=O)C(C)NC(=O)[C@H](Cc2ccc(OC)cc2)N(C)C(=O)[C@H](C(C)C)N(C)C(=O)CNC(=O)[C@H](CC(C)C)N(C)C(=O)CNC(=O)[C@H]([C@@H](C)CC)OC(=O)[C@H]1C (some centres undefined)	UPR CHOP act 44 (no result: CHOP inhibitor, Beta2AR agonist)
O=C(CSc1ccc(S(=O)(=O)N2CCCCC2)cn1)Nc1ccccc1Br	none (no result: CHOP inhibitor)
Cc1cccc(OCCCC(=O)O)c1C	CHOP inhibitor 70.3
O=C(Nc1cccnc1)c1cccc(-c2cc3ccccc3oc2=O)c1	none
CSc1cccc(N2CC(C(=O)Nc3ccccc3N3CCCC3)CC2=O)c1 (centres undefined)	none (no result: CHOP inhibitor)
Cc1cc2c(=O)n(Cc3ccco3)c(SCC(=O)c3ccc(Cl)s3)nc2s1	Beta2AR agonist 52
CN(C)C(=O)/C(C#N)=C\c1cc(Br)c(Sc2ccc(Cl)cc2)o1	CHOP inhibitor 80 (no result: XBP1 UPR activ, UPR CHOP act)
O=C1OC(CC(=O)N(Cc2nnc(-c3ccc(Cl)cc3)o2)C2CC2)c2ccccc21 (centres undefined)	none (no result: CHOP inhibitor)
CCc1ccc(-c2nc(CN3CCC(C(=O)N4CCN(c5ccccc5)CC4)CC3)c(C)o2)cc1	CHOP inhibitor 98
Cc1cccc(OCCn2nc(C(=O)O)c3ccccc3c2=O)c1	CHOP inhibitor 85
CC(C)C[C@H]1CNC(=S)N1CC1CCN(CCCCc2ccccc2)CC1	none (no result: XBP1 UPR activ, VLA-4 inh, CHOP inhibitor, UPR CHOP act)
CC(C)Cc1cc(C(=O)Nc2sc3c(c2C#N)CCCC3)no1	CHOP inhibitor 77
Cc1nn(-c2ccc(C(=O)Nc3nnc(C4CC4)s3)cc2)c(C)c1Cl	CHOP inhibitor 73
Clc1ccsc1-c1ccc2ccccc2n1	CHOP inhibitor 90
CCc1c(O)nc(SCC(=O)Nc2ccc(OC)cc2)n(C2CCCCC2)c1=O	CHOP inhibitor 77
Cc1cc(C)c(C#N)c(Oc2ccc(O)cc2)n1	none
CC1CCCN(c2ncnc3c2cnn3-c2ccccc2)C1 (centres undefined)	none
COc1cccc(OCCCOc2ccccc2C(C)C)c1	CHOP inhibitor 71
COC(=O)CN1C(=O)COc2ccc(S(=O)(=O)NCc3ccccc3)cc21	none (no result: CHOP inhibitor)
C=CC[n+]1c(-c2ccc(OCC)cc2)csc1NNC(=O)Nc1ccccc1	CHOP inhibitor 73
Cc1nc2c(cnn2-c2ccccc2Cl)c(=O)n1-c1ccc(N2CCC(C)CC2)cc1	CHOP inhibitor 76.8
COC(=O)c1sccc1NC(=O)c1cc(-c2cc(C)ccc2C)nc2ccccc12	CHOP inhibitor 93
O=c1cc(NCc2ccco2)[nH]c(=O)n1-c1ccc(Br)cc1	CHOP inhibitor 82
O=C(COC(=O)CC1CC2CCC1C2)Nc1ccccc1Cl (centres undefined)	none (no result: CHOP inhibitor)
CC(C)Cc1cc(C(=O)Nc2sc3c(c2C#N)CCC3)no1	none
COc1ccc2cc3c(N)nn(C(=O)c4cccc([N+](=O)[O-])c4)c3nc2c1	CHOP inhibitor 77
O=C(COc1ccc(Br)cc1Cl)NC(=O)NC1CCCC1	none (no result: CHOP inhibitor)
C=CCn1c(C)cc(C(=O)COC(=O)CNC(=O)c2ccccc2)c1C	CHOP inhibitor 87
c1cc(SSc2ccncc2)ccn1	none (no result: CHOP inhibitor)
Cc1ccccc1-n1c(SCC(=O)Nc2ccccc2Cl)nc2n[nH]c(C)c2c1=N	none (no result: CHOP inhibitor)
OC(CN1CCN(c2ccccn2)CC1)Cn1c2ccccc2c2ccccc21 (centres undefined)	CHOP inhibitor 72
O=C(c1ccco1)N1CCN(C(=O)c2ccccc2OCc2ccc(Cl)cc2)CC1	none (no result: CHOP inhibitor)
C=CCSc1n[nH]c2nc3c(c(=O)n12)C1(CCCC1)Cc1ccccc1-3	CHOP inhibitor 71
COc1ccc(C(CNC(=O)C2CCN(S(=O)(=O)c3ccc(F)cc3)CC2)N(C)C)cc1 (centres undefined)	none (no result: CHOP inhibitor)
Cc1ccccc1OCc1nc(-c2ccc(Br)o2)no1	CHOP inhibitor 84
Cc1nc2cc(-c3ccccc3)nn2c(C)c1CCC(=O)N1CCN(c2ccccn2)CC1	CHOP inhibitor 71 (no result: XBP1 UPR activ, VLA-4 inh, Beta2AR agonist, UPR CHOP act)
O=C(CN1C(=O)NC(c2ccc(F)cc2)C1=O)Nc1ccc2c(c1)OCCO2 (centres undefined)	none (no result: CHOP inhibitor)
O=C1CN(c2nc(-c3ccccc3)c3ccccc3n2)c2ccccc2N1	CHOP inhibitor 77
Cc1ccc(S(=O)(=O)/N=C2\C=C(Nc3ccc(O)cc3)C(=O)c3ccccc32)cc1	Beta2AR agonist 74.3 (no result: CHOP inhibitor)
O=C(Cc1cn(Cc2cccc(Cl)c2)c2ccccc12)N1CCCCCC1	CHOP inhibitor 76
CCN(C(=O)COC(=O)c1c(NC(C)=O)sc(C)c1C)c1c(N)n(Cc2ccccc2)c(=O)[nH]c1=O	none (no result: XBP1 UPR activ, VLA-4 inh, CHOP inhibitor, UPR CHOP act)
CC1CCCCN1S(=O)(=O)c1ccc(C(=O)Nc2nnc(-c3ccccc3Cl)o2)cc1 (centres undefined)	CHOP inhibitor 77.3
O=C(CSc1nc2nn(-c3ccccc3)c(=O)c-2c2n1CCCCC2)c1ccc(OC(F)F)cc1	none (no result: CHOP inhibitor)
FC(F)(F)c1ccc(C2Nc3cccc4cccc(c34)N2)cc1	CHOP inhibitor 87.0 (no result: VLA-4 inh)
CC1Cc2ccccc2N1C(=O)CN(C)CC(=O)Nc1cccc(F)c1 (centres undefined)	none (no result: CHOP inhibitor)
CCOC(=O)c1cnc(SC)nc1Sc1ccccc1	CHOP inhibitor 75
Cc1ccc(N2CCN(S(=O)(=O)c3c(C)noc3C)CC2C)cc1 (centres undefined)	none (no result: CHOP inhibitor)
CC(=O)OCC(=O)C1(O)CCC2C3CCC4=CC(=O)C=CC4(C)C3C(O)CC21C (centres undefined)	none
COc1ccc(-c2cc(C(F)(F)F)c3c(N)c(C(=O)NCCSC)sc3n2)cc1	XBP1 UPR activ 55 (no result: CHOP inhibitor)
Cc1ccc(CN2CC(C(=O)N3CCN(c4ccccc4O)CC3)CC2=O)cc1 (centres undefined)	none (no result: CHOP inhibitor)
CCN1CCN(S(=O)(=O)c2cc(OCC(=O)NC3CCCCC3)c(C)cc2Cl)CC1	none (no result: CHOP inhibitor)
NC(=O)c1ccc(N2CCN(c3ncc(C(F)(F)F)cc3Cl)CC2)cc1	none
Cc1ccc(S(=O)(=O)N(C)C)cc1NC(=O)COC(=O)c1ccc2c(c1)NC(=O)CS2	none
Cc1cc(Cl)c2c(c1)[C@]1(C(=O)N2)[C@@H]2C(=O)N(Cc3ccccc3)C(=O)[C@@H]2[C@@H]2CCCN21	CHOP inhibitor 71
COc1cc(/C=N/n2cnc3c(sc4nc(C)cc(C)c43)c2=O)ccc1O	none (no result: Beta2AR agonist)
Cc1cc(C)n(-c2nc(N(C)C)nc(N(C)C)n2)n1	none
CCCc1[nH]nc2c1C(/C(C)=C/c1ccccc1)C(C#N)=C(N)O2 (centres undefined)	CHOP inhibitor 71
CCCCn1c(CCl)nc2cc(S(=O)(=O)N3CCOCC3)ccc21	none (no result: CHOP inhibitor)
N#CC(Cc1ccc(O)c(O)c1)C(=O)N1CCc2ccccc21 (centres undefined)	none (no result: XBP1 UPR activ, VLA-4 inh, Beta2AR agonist, UPR CHOP act)
Cc1ccc(NC(=O)CS(=O)c2ccccc2N)c(C)c1 (centres undefined)	none (no result: CHOP inhibitor)
